Measured values published in PubChem BioAssay.
The source made the active and inactive calls. Cut-off read from the data, not from the text of the source, unless noted: active = inhibition above about 30%; inactive = the rest.

Experiments:
[1] = reducers of endogenous Her2 protein level, primary screen, SKBR3 breast tumor cells, AlphaScreen, ATP viability (AID 461;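 active = Her2 level under about 52% in both replicate screens, with viability over 70% of control, limit read from the data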;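 for Her2 level: lower value means less Her2 protein in the cells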;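 for viability: percent of carrier control wells set as 100% viability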); conditions: 18-24 h, measured here: SKBR3 viability, ATP luminescence, at 10 µM
[2] = target: Receptor tyrosine-protein kinase erbB-2 (Homo sapiens) (UniProt P04626); assay: as above; conditions: 18-24 h, at 10 µM, stronger effect = lower value
[3] = SK-BR-3 cell growth inhibitors, pilot screen, 24 h, human (AID 572;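 active = viability at or below 10% of carrier control in both of two separate runs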;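 note: compound exposure lasted between 18 and 24 h rather than exactly 24 h; 100% = carrier-treated control wells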); conditions: SK-BR-3 viability, CellTiter-Glo luminescence, at 10 µM, stronger effect = lower value
[4] = HUVEC growth inhibition – cell-based, human, primary screen (AID 575;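 active = viability at or below 30% in both replicate assays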;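 note: 100% = median of untreated cell wells with 0.1% DMSO on each plate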); conditions: HUVEC proliferation, CellTiter-Glo luminescence, 72 h; at 10 µM; stronger effect = lower value
Outline: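 Assay system: Primary human umbilical vein endothelial cells | Quantity: 1250 cells per well | Medium: Supplemented EBM, 2% fetal bovine serum | Detection: CellTiter-Glo luminescence measuring cellular ATP | Read-out: % viability vs DMSO wells | Plate: Collagen-coated 384-well format | Times: 72 h exposure, 37 °C, 5% CO2, 30 min RT equilibration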

[5] = growth inhibitors of H69AR lung tumor, primary screen, human, duplicate replicates (AID 580;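 active = viability at or under a set limit in both replicates, limit being median viability minus 3 SD, cut at about 48% in these data, passing the limit was not always enough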;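 note: 100% = mean luminescence of untreated wells and 0% = no signal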); conditions: H69AR lung tumor cells viability, ATP luminescence, 72 h; at 10 µM; stronger effect = lower value
[6] = reversal of MRP1-mediated doxorubicin resistance, pilot screen, H69AR cells, doxorubicin co-treatment (AID 601;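 active = viability loss from added drug above about 55%, and viability with drug at most 40%, in both replicates, limit read from the data, passing the limit was not always enough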); conditions: CellTiter-Glo, 72 h, at 10 µM; for differential viability (reversal): stronger effect = higher value
[7] = 384-well plate pilot, post-Golgi transport modulator project, inhibition of yeast transport mutant growth (AID 636; in the data active = inhibition above about 31%); conditions: absorbance 615 nm, about 18 h, stronger effect = higher value
[8] = growth suppression of yeast trafficking mutant, preliminary HTS, modulators of trafficking downstream of Golgi apparatus project, 1536-format plate, OD 615 nm (AID 637); conditions: yeast transport mutant growth, absorbance 615 nm, 18 h; stronger effect = higher value
[9] = H69AR cells + 2 uM doxorubicin, measured here: viability with 2 uM doxorubicin, stronger effect = lower value
[10] = H69AR cells, compound alone cytotoxicity

Chain of Receptor tyrosine-protein kinase erbB-2 (Homo sapiens) (P04626 whole entry, looked up): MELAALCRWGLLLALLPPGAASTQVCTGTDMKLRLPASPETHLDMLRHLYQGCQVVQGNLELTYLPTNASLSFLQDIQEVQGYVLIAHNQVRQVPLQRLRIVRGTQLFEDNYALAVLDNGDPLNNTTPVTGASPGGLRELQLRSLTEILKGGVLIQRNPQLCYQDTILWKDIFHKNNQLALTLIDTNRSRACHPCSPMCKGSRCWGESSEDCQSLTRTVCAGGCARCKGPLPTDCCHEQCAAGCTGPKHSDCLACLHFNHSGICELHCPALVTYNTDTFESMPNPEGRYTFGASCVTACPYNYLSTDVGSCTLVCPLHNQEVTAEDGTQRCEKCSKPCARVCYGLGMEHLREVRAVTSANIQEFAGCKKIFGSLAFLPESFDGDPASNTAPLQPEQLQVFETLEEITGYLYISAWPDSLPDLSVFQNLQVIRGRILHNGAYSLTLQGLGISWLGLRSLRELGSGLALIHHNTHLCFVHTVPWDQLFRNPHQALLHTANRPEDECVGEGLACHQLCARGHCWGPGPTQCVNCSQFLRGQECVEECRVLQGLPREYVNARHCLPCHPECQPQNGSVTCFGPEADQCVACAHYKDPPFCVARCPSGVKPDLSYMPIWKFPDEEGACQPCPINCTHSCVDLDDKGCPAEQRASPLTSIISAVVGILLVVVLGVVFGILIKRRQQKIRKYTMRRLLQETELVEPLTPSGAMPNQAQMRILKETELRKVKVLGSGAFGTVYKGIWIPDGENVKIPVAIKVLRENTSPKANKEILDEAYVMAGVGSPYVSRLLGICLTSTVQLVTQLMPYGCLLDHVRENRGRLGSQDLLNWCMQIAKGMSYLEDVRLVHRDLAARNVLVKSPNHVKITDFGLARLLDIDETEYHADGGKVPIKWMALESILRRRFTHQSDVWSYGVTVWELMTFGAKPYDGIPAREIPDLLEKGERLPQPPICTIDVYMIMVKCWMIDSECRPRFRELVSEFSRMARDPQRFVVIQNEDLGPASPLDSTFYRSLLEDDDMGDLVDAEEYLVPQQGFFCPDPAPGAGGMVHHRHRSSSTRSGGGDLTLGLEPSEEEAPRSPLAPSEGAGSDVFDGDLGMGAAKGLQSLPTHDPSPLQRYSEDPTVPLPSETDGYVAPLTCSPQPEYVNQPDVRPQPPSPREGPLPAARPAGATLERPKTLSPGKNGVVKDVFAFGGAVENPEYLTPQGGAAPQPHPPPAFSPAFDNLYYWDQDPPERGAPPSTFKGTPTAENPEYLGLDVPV

SMILES | viability [1] | Her2 level [2] | viability [3] | viability [4] | viability [5] | differential viability (reversal) ([6]; H69AR cells + 2 uM doxorubicin) | viability [6, 9] | viability [6, 10] | inhibition [7] | inhibition [8]
CS(=O)(=O)N(CC(=O)Nc1ccc2c(c1)OCCO2)Cc1ccccc1 | 93.5% | 92% (inactive) | 93.5% (inactive) | 107% (inactive) | 99.5% (inactive) | 12.3% (inactive) | 87.2% | 99.5% | -4.93% (inactive) | -0.79% (inactive)
Cc1cccc(NC(=O)CSc2nnc(-c3cc(C)n(-c4ccccc4)c3C)o2)c1C | 115% | 91% (inactive) | 115% (inactive) | 66.3% (inactive) | 76.2% (inactive) | -3.98% (inactive) | 80.2% | 76.2% | 0.26% (inactive) | -6.03% (inactive)
CCC(c1nnnn1Cc1ccco1)N(CCc1ccccc1)Cc1cc2cccc(C)c2[nH]c1=O (stereo not given) | 105% | 77.5% (inactive) | 105% (inactive) | 69.2% (inactive) | 62.9% (inactive) | -3.2% (inactive) | 66.1% | 62.9% | -5% (inactive) | -2.67% (inactive)
CCCc1c(O)nc(SCC(=O)NCCc2ccc(OC)c(OC)c2)[nH]c1=O | 95% | 93.5% (inactive) | 95% (inactive) | 84.6% (inactive) | 104% (inactive) | -0.29% (inactive) | 104% | 104% | -4.53% (inactive) | -2.26% (inactive)
Cn1cnnc1SCC(=O)Nc1ccccc1Sc1ccccc1 | 107% | 91.5% (inactive) | 107% (inactive) | 113% (inactive) | 98.8% (inactive) | 8.32% (inactive) | 90.4% | 98.8% | -8.24% (inactive) | 4.67% (inactive)
COC(=O)c1cc(NS(=O)(=O)c2ccc3c(c2)CCC(=O)N3)cc(C(=O)OC)c1 | 112% | 86% (inactive) | 112% (inactive) | 94.2% (inactive) | 96.5% (inactive) | 1.56% (inactive) | 95% | 96.5% | 0% (inactive) | -2.86% (inactive)
CCOC(=O)c1ccc(NC(=O)COc2ccc(-n3cnnn3)cc2)cc1 | 124% | 95% (inactive) | 124% (inactive) | 96.8% (inactive) | 89% (inactive) | 1.81% (inactive) | 87.2% | 89% | -4.13% (inactive) | -1.43% (inactive)
COc1cc(C(=O)N2CCC(c3nc(-c4cccnc4)no3)CC2)cc(OC)c1OC | 96% | 110% (inactive) | 96% (inactive) | 110% (inactive) | 93.9% (inactive) | 11.1% (inactive) | 82.8% | 93.9% | -2.16% (inactive) | 6% (inactive)
c1cn(C23CC4CC(CC(C4)C2)C3)cn1 | 113% | 88% (inactive) | 113% (inactive) | 104% (inactive) | 92.3% (inactive) | 8.21% (inactive) | 84.1% | 92.3% | -5.6% (inactive) | 1.94% (inactive)
CCCC(=O)Nc1cc(C)c(NC(=O)c2ccccn2)cn1 | 90.5% | 92.5% (inactive) | 90.5% (inactive) | 92.2% (inactive) | 99.4% (inactive) | 9.38% (inactive) | 90.1% | 99.4% | -5.06% (inactive) | -0.32% (inactive)
COc1ccccc1Nc1ncnc2c1cnn2-c1cccc(C)c1 | 94.5% | 88.5% (inactive) | 94.5% (inactive) | 87.7% (inactive) | 95.4% (inactive) | 10.9% (inactive) | 84.5% | 95.4% | -5.33% (inactive) | -8.71% (inactive)
O=C(Cn1ccc2ccccc2c1=O)NCCC(=O)NC1CCN(Cc2ccccc2)CC1 | 58% | 106% (inactive) | 58% (inactive) | 107% (inactive) | 100% (inactive) | 17.5% (inactive) | 82.8% | 100% | 3.29% (inactive) | -4.91% (inactive)
COc1ccc(NC(C)=O)cc1NC(=O)CN1CCN(c2ccccn2)CC1 | 96% | 116% (inactive) | 96% (inactive) | 96% (inactive) | 85.6% (inactive) | 5.82% (inactive) | 79.8% | 85.6% | -1.87% (inactive) | -7.9% (inactive)
Cc1cc(-n2c(C)cc(C(=O)CSc3nc4ccccc4c(=O)n3Cc3ccco3)c2C)no1 | 105% | 83.5% (inactive) | 105% (inactive) | 92.2% (inactive) | 93.8% (inactive) | 4.09% (inactive) | 89.7% | 93.8% | -6.8% (inactive) | -1.43% (inactive)
N#Cc1nc(COc2ccc(Br)cc2)oc1N1CCCC1 | 99% | 90% (inactive) | 99% (inactive) | 89.4% (inactive) | 87.5% (inactive) | 0.745% (inactive) | 86.7% | 87.5% | -7.07% (inactive) | 0.66% (inactive)
CCOc1ccc(S(=O)(=O)N2CCN(C(=O)c3cccn3C)CC2)cc1 | 101% | 78.5% (inactive) | 101% (inactive) | 101% (inactive) | 97.3% (inactive) | 9.79% (inactive) | 87.5% | 97.3% | -9.04% (inactive) | -2.86% (inactive)

SMILES | viability [1] | Her2 level [2] | viability [3] | viability [4] | viability [5] | differential viability (reversal) ([6]; H69AR cells + 2 uM doxorubicin) | viability [6, 9] | viability [6, 10] | inhibition [7] | inhibition [8]
O=C(NCc1ccc2c(c1)OCO2)C1CCCN(S(=O)(=O)c2cccnc2)C1 (stereo not given) | 95.5% | 102% (inactive) | 95.5% (inactive) | 101% (inactive) | 92.4% (inactive) | 7.61% (inactive) | 84.8% | 92.4% | 0.38% (inactive) | -6.5% (inactive)
Cn1nnnc1SCC(=O)NC1CCCCC1 | 77.5% | 77% (inactive) | 77.5% (inactive) | 108% (inactive) | 96.1% (inactive) | -1.11% (inactive) | 97.2% | 96.1% | -5.95% (inactive) | -2.62% (inactive)
CCCc1[nH]nc2c1C(c1cccc(OC(=O)c3ccco3)c1)C(C#N)=C(N)O2 (stereo not given) | 93.5% | 72% (inactive) | 93.5% (inactive) | 81.6% (inactive) | 95.3% (inactive) | 1.18% (inactive) | 94.1% | 95.3% | -3.16% (inactive) | -1.11% (inactive)
CCN(CCNC(=O)CS(=O)(=O)Cc1nc(-c2cccc(OC)c2)oc1C)c1ccccc1 | 97.5% | 105% (inactive) | 97.5% (inactive) | 78.4% (inactive) | 99% (inactive) | -10.6% (inactive) | 110% | 99% | -6.67% (inactive) | -0.48% (inactive)
CCn1c(SCC(=O)N2CCCc3ccccc32)nnc1-c1cccs1 | 85.5% | 72.5% (inactive) | 85.5% (inactive) | 83.3% (inactive) | 87.5% (inactive) | 5.33% (inactive) | 82.2% | 87.5% | -5.87% (inactive) | 0.16% (inactive)
CN1CCN(c2oc(COc3ccc(-c4ccccc4)cc3)nc2C#N)CC1 | 83.5% | 72.5% (inactive) | 83.5% (inactive) | 66.3% (inactive) | 78.3% (inactive) | 17.7% (inactive) | 60.5% | 78.3% | -5.6% (inactive) | 0.79% (inactive)
CCC(C(=O)OCC(=O)Nc1c(C)n(C)n(-c2ccccc2)c1=O)c1ccccc1 (stereo not given) | 109% | 83% (inactive) | 109% (inactive) | 117% (inactive) | 87.7% (inactive) | 6.61% (inactive) | 81.1% | 87.7% | -4.66% (inactive) | -4.76% (inactive)
CC(=O)c1cccc(S(=O)(=O)NCC(c2ccco2)N2CCCCC2)c1 (stereo not given) | 101% | 80% (inactive) | 101% (inactive) | 96% (inactive) | 99.4% (inactive) | 11.9% (inactive) | 87.5% | 99.4% | -0.91% (inactive) | -7.3% (inactive)
O=C(NC12CC3CC(CC(C3)C1)C2)C1CCCN1C(=O)NC1CCCCC1 (stereo not given) | 102% | 113% (inactive) | 102% (inactive) | 108% (inactive) | 92.6% (inactive) | 16.5% (inactive) | 76.2% | 92.6% | -6.62% (inactive) | 1.5% (inactive)
COCCn1c(NCc2ccc(C)cc2)nc2c1c(=O)[nH]c(=O)n2C | 108% | 87.5% (inactive) | 108% (inactive) | 87.2% (inactive) | 107% (inactive) | 7.44% (inactive) | 99.5% | 107% | -2.27% (inactive) | -1.29% (inactive)
Cc1cc(NC(=O)CCCN2C(=O)c3cccnc3C2=O)no1 | 92% | 95.5% (inactive) | 92% (inactive) | 94.3% (inactive) | 107% (inactive) | 5.19% (inactive) | 102% | 107% | -2.84% (inactive) | -1.64% (inactive)
COc1ccc(CCNC(=O)c2cnc3scc(C)n3c2=O)cc1OC | 78% | 89% (inactive) | 78% (inactive) | 90.4% (inactive) | 94.8% (inactive) | 1.87% (inactive) | 92.9% | 94.8% | -6.27% (inactive) | 2% (inactive)
CC(C)(C)c1cc(C(=O)O)nn1-c1ccccc1 | 112% | 92% (inactive) | 112% (inactive) | 98.1% (inactive) | 92.2% (inactive) | 5.08% (inactive) | 87.1% | 92.2% | -4.47% (inactive) | -2.54% (inactive)
N#Cc1cnc(SCC(=O)Nc2ccccc2C(F)(F)F)nc1N | 88.5% | 81.5% (inactive) | 88.5% (inactive) | 99.7% (inactive) | 90.2% (inactive) | 1.73% (inactive) | 88.5% | 90.2% | -4.4% (inactive) | 5.9% (inactive)
O=C(O)c1c[nH]c2ccc(S(=O)(=O)N3CCN(c4ccc(F)cc4)CC3)cc2c1=O | 93.5% | 124% (inactive) | 93.5% (inactive) | 91.6% (inactive) | 93.7% (inactive) | 10.9% (inactive) | 82.8% | 93.7% | 0.53% (inactive) | -6.45% (inactive)
